Measured values taken from PMC4338581 (Bioorganic & medicinal chemistry letters, 2014).
Where two headings read alike, the source gives them in different places. Marks after values point to notes of the source that are not given here.

Experiments:
MMP-9 [1] = biological target: T1, MMP-9 (Homo sapiens, UniProt P14780); settings: ref [23]; cited from earlier work
[2] = ref [23]; cited from earlier work
[3] = test system: gelatinases (MMP-2 and MMP-9) versus other MMP family members; settings: ref [23], [24]; cited from earlier work
MMP-2 [4] = biological target: T2, MMP-2 (Homo sapiens, UniProt P08253); settings: ref [23]; cited from earlier work
T2 sequence (P08253 110-660): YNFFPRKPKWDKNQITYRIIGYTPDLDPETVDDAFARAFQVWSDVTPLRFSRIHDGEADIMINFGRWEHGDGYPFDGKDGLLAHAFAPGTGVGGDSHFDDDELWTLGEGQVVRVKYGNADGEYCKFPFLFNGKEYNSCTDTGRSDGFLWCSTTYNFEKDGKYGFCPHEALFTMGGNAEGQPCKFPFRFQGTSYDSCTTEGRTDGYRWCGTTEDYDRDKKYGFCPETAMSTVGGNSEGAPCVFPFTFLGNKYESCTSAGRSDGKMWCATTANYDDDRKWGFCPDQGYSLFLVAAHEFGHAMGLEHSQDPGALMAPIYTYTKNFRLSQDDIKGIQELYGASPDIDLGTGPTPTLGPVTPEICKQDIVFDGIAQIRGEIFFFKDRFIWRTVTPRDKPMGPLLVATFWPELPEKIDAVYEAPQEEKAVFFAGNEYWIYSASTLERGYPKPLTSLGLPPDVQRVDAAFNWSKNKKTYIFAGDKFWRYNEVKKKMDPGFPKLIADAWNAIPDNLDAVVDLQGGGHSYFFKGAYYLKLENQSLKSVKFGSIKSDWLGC

HT-1080 xenografts = settings: ref [19], cited from earlier work
MMP-7 = settings: ref [37]; cited from earlier work
[5] = Variable temperature absorbance spectra; type: physicochemical; settings: room temperature, PBS
Summary of the method: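 Dye-labelled triple-helical peptide conjugates in PBS; absorbance spectra recorded across a range of temperatures. Quenching efficiency was derived from these spectra together with variable-temperature fluorescence melting curves.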

[6] = Triple-helix melting temperature; type: physicochemical; settings: from fluorescence melting curves; Table 1
[7] = test system: gelatinases (MMP-2 and MMP-9) versus other MMP family members; test: Substrate selectivity for gelatinases within the MMP family; type: biochemical; settings: authors' summary statement
MMP-2 [8] = biological target: T2, MMP-2; test: Enzyme kinetics; type: biochemical; settings: λexcitation = 780 nm, λemission = 810 nm; for kcat: Michaelis-Menten; for Km: ± standard error of the mean
[9] = test system: HT-1080 xenografted tumors (gelatinase activity); test: FMT imaging of mice bearing HT-1080 fibrosarcoma xenografts; settings: 2 nmol i.v.
MMP-9 [10] = biological target: T1, MMP-9; test: Enzyme kinetics; type: biochemical; settings: λexcitation = 780 nm, λemission = 810 nm; for kcat: Michaelis-Menten; for Km: ± standard error of the mean
[11] = Fluorescence quenching efficiency, intact vs completely hydrolyzed; type: physicochemical; settings: from variable temperature absorbance spectra and variable temperature fluorescence melting curves
albumin = settings: ref [26]; cited from earlier work

T1 sequence (P14780 94-707): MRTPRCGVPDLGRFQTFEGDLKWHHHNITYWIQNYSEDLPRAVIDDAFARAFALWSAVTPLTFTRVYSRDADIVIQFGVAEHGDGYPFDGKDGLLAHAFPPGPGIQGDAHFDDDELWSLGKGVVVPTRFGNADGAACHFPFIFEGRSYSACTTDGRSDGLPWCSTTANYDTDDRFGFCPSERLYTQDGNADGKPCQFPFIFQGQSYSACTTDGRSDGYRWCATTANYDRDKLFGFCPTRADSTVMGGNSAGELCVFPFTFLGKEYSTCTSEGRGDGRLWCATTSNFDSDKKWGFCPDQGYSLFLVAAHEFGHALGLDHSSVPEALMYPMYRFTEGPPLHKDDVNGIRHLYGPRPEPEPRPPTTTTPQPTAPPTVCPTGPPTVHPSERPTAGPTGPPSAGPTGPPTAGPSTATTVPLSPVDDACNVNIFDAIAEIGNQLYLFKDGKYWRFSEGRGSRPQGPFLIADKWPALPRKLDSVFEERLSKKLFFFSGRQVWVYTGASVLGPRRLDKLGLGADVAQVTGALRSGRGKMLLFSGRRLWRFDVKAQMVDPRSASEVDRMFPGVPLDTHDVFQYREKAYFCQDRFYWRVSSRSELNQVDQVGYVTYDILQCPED

Molecule: (GPO)5GPK(Mca)GPPG~VVGEK(Dnp)GEN(GPO)5-NH2 [fTHP]
- Km (MMP-9 [1]): 8.1 µM
- kcat (MMP-9 [1]): 0.044 s⁻¹
- kcat/KM (MMP-9 [1]): 5.4 × 10^3 s^−1M^−1
- TM [2]: 45.0 °C
- kcat/KM for gelatinases relative to other MMP family members [3]: more than 10 fold
- Km (MMP-2 [4]): 4.4 µM
- kcat (MMP-2 [4]): 0.061 s⁻¹
- kcat/KM (MMP-2 [4]): 14 × 10^3 s^−1M^−1

Molecule: CC1(C)SCCN(S(=O)(=O)c2ccc(Oc3ccncc3)cc2)[C@H]1C(=O)NO [Prinomastat, reference compound]
- reduction of tumor-associated fluorescence on co-administration (HT-1080 xenografts; with MMPSense, HT-1080 xenografts): 2.5 fold
- Ki (MMP-7): 0.054 µM

Molecule: (GPO)5GPKGPPG~VVGEK(cypate)GEQ(GPO)5 [cypate3-THP]
- additional absorption peak (aggregate) [5]: 710 nm
- main absorption peak [5]: 780 nm
- aggregation ([5]; 300 nM, up to 1.5 μM): significant intramolecular H-aggregation
- TM [6]: 50.5^b °C
- selectivity of hydrolysis [7]: efficiently hydrolyzed selectively by MMP-2 and -9
- kcat/KM (MMP-2 [8]): 6800 M⁻¹ s⁻¹
- kcat (MMP-2 [8]): 0.056 s⁻¹
- kcat/KM (MMP-2 [8]; Table 1): 6.8 × 10^3 s^−1M^−1
- Km (MMP-2 [8]): 8.19 µM
- average tumor to background ratio ([9]; 4 hours post-injection, n = 3): 10.2
- clearance of fluorescence ([9]; after 24 h): slowly cleared from most tissues after 24 h
- time of peak normalized fluorescence intensity ([9]; post-injection, n = 3): 4 h
- fluorescence enhancement within the tumor ([9]; abstract): significant fluorescence enhancement within the tumor
- normalized tumor fluorescence intensity ([9]; pmol cypate/mm^3 tumor volume, 1 hour post-injection, n = 3): relatively low
- kcat/KM (MMP-9 [10]): 6400 M⁻¹ s⁻¹
- kcat (MMP-9 [10]): 0.142 s⁻¹
- kcat/KM (MMP-9 [10]; Table 1): 6.4 × 10^3 s^−1M^−1
- Km (MMP-9 [10]): 22.3 µM
- quenching efficiency, comparison with and without PEG spacer [11]: similar

Molecule: (GPO)5GPKGPPG~VVGEK(PEG2-cypate)GEQ(GPO)5 [cypate3-(PEG)2-THP]
- TM [6]: 45.5^b °C
- kcat/KM (MMP-2 [8]): 9100 M⁻¹ s⁻¹
- kcat (MMP-2 [8]): 0.099 s⁻¹
- kcat/KM (MMP-2 [8]; Table 1): 9.1 × 10^3 s^−1M^−1
- Km (MMP-2 [8]): 10.9 µM
- kcat/KM (MMP-9 [10]): 9100 M⁻¹ s⁻¹
- kcat (MMP-9 [10]): 0.202 s⁻¹
- kcat/KM (MMP-9 [10]; Table 1): 9.1 × 10^3 s^−1M^−1
- Km (MMP-9 [10]): 22.2 µM
- quenching efficiency, comparison with and without PEG spacer [11]: similar

Molecule: CC1(C)C(/C=C/C=C/C=C/C=C2/N(CCC(=O)O)c3ccc4ccccc4c3C2(C)C)=[N+](CCC(=O)O)c2ccc3ccccc3c21.[Br-] [cypate]
- binding affinity to albumin (albumin): good binding affinity

Molecule: PLGVR [MMPSense]
- visualization of HT-1080 xenografts (HT-1080 xenografts; NIR reflectance imaging): enabled the visualization of the HT-1080 xenografts
